ChEMBL document CHEMBL1921714, “Discovery of aminobenzyloxyarylamides as κ opioid receptor selective antagonists: application to preclinical development of a κ opioid receptor antagonist receptor occupancy tracer” (J Med Chem, 2011)
Activity calls are given as the source filed them. The calls are words filed in the database; no cut-off is given here.

How the values were obtained:
[1] = biological target: T1, Kappa-type opioid receptor (Homo sapiens, UniProt P41145); experiment: Displacement of [3H]diprenorphine from human opioid kappa receptor expressed in CHO cells after 120 mins by scintillation counting; format: cell-based
Outline: (§1)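 11-point curves, 0.01 nM–1 μM final. 120 min at 22 °C, then filtration and scintillation counting. Nonspecific binding set by 10 μM naltrexone. Four-parameter IC50; Ki by Cheng–Prusoff.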

Nucleic Acid = experiment: Ratio of drug uptake in striatum to cerebellum in rat at 3 ug/kg, iv measured after 40 mins by LC/MS/MS analysis; format: ADME, organism-based; conditions: in vivo, 0.003 mg/kg
Outline: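 Groups of four rats were given iv tracer and killed 20 or 40 min after dosing. Striatum (total binding) and cerebellum (nonspecific, null region) were extracted in acetonitrile/0.1% formic acid and quantified by LC/MS/MS. Binding potential was calculated as (striatum/cerebellum concentration) − 1.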

Cerebellum = experiment: Drug uptake in rat cerebellum at 3 ug/kg, iv pretreated 1 hr with 3-Fluoro-4-[4-[[ (2S)-2-(3-fluorophenyl)pyrrolidin-1-yl]methyl]- phenoxy]benzamide measured after 40 mins by LC/MS-MS analysis; format: ADME, organism-based; conditions: in vivo, 0.003 mg/kg
Outline: (§2)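 Rats were pretreated 1 h with the κ antagonist at a range of doses, then given tracer at 3 ug/kg iv. Brains were taken 40 min after tracer. Striatum and cerebellum were extracted in acetonitrile/0.1% formic acid and tracer levels quantified by LC/MS/MS.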

CHO [2] = experiment: Selectivity ratio of Kb for human opioid mu receptor expressed in CHO cells to Kb for human opioid kappa receptor expressed in CHO cells; format: cell-based
Outline: (§3)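 Kb ratios from antagonist [35S]GTP-γ-S SPA on CHO (κ, μ) or HEK293 (δ) membranes. Agonists at about 80% maximal: U69,593 300 nM (κ), DAMGO 1 μM (μ), DPDPE 30 nM (δ). 11-point curves, top 1 or 10 μM. Nonspecific binding: NorBNI, naltrexone or naltriben, each 10 μM. Kb = IC50/(1+D/EC50); geometric means with SEM.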

Striatum [3] = experiment: Drug uptake in rat striatum at 3 ug/kg, iv pretreated 1 hr with 3-Fluoro-4-[4-[[ (2S)-2-(3-fluorophenyl)pyrrolidin-1-yl]methyl]- phenoxy]benzamide measured after 40 mins by LC/MS-MS analysis; format: ADME, organism-based; conditions: in vivo, 0.003 mg/kg; outline: as §2
Striatum [4] = experiment: Drug uptake in rat striatum at 3 ug/kg, iv measured after 40 mins by LC/MS-MS analysis; format: ADME, organism-based; conditions: in vivo, 0.003 mg/kg
Outline: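 Groups of four rats received a single iv tracer dose and were killed 20 or 40 min later. Striatum was weighed, homogenized in 4 volumes acetonitrile/0.1% formic acid and centrifuged. The supernatant was diluted and analysed by LC/MS/MS against standards spiked into naive rat brain. %SUV = tissue amount/injected dose × 100.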

Mu-type opioid receptor [5] = biological target: T2, Mu-type opioid receptor (Homo sapiens, UniProt P35372); experiment: Agonist activity at human opioid mu receptor expressed in CHO cells assessed as stimulation of [35S]-GTPgammaS binding at 10 uM; format: functional, cell-based
Outline: (§4)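 Agonist mode: membranes from CHO (κ, μ) or HEK293 (δ) cells expressing cloned human receptors, no agonist added, tested at up to 10 μM. [35S]GTP-γ-S (0.5 nM final) binding in HEPES pH 7.4, MgCl2, NaCl, EDTA, DTT, 200 μM GDP. Read by WGA SPA beads after 2 h (δ) or 4 h (κ, μ) at room temperature, then 4 °C overnight.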

[6] = biological target: T3, Delta-type opioid receptor (Homo sapiens, UniProt P41143); experiment: Antagonist activity at human opioid delta receptor expressed in HEK293 cells assessed as inhibition of DPDPE-induced [35S]GTP-gamma-S binding after 4 hrs by scintillation counting; format: functional, cell-based
[7] = biological target: T3, Delta-type opioid receptor; experiment: Agonist activity at human opioid delta receptor expressed in HEK293 cells assessed as stimulation of [35S]-GTPgammaS binding at 10 uM; format: functional, cell-based; outline: as §4
CHO [8] = experiment: Selectivity ratio of Ki for human opioid mu receptor expressed in CHO cells to Ki for human opioid kappa receptor expressed in CHO cells; format: cell-based
Mu-type opioid receptor [9] = biological target: T2, Mu-type opioid receptor; experiment: Antagonist activity at human opioid mu receptor expressed in CHO cells assessed as inhibition of DAMGO-induced [35S]GTP-gamma-S binding after 4 hrs by scintillation counting; format: functional, cell-based
HEK293 [10] = experiment: Selectivity ratio of Ki for human opioid delta receptor expressed in HEK293 cells to Ki for human opioid kappa receptor expressed in CHO cells; format: cell-based
[11] = biological target: T1, Kappa-type opioid receptor; experiment: Agonist activity at human opioid kappa receptor expressed in CHO cells assessed as stimulation of [35S]-GTPgammaS binding at 10 uM; format: functional, cell-based; outline: as §4
[12] = biological target: T1, Kappa-type opioid receptor; experiment: Antagonist activity at human opioid kappa receptor expressed in CHO cells assessed as inhibition of U69593-induced [35S]GTP-gamma-S binding after 4 hrs by scintillation counting; format: functional, cell-based
[13] = biological target: T3, Delta-type opioid receptor; experiment: Displacement of [3H]diprenorphine from human opioid delta receptor expressed in HEK293 cells after 120 mins by scintillation counting; format: cell-based; outline: as §1
Mu-type opioid receptor [14] = biological target: T2, Mu-type opioid receptor; experiment: Displacement of [3H]diprenorphine from human opioid mu receptor expressed in CHO cells after 120 mins by scintillation counting; format: cell-based; outline: as §1
HEK293 [15] = experiment: Selectivity ratio of Kb for human opioid delta receptor expressed in HEK293 cells to Kb for human opioid kappa receptor expressed in CHO cells; format: cell-based; outline: as §3

T2 sequence (P35372 whole entry): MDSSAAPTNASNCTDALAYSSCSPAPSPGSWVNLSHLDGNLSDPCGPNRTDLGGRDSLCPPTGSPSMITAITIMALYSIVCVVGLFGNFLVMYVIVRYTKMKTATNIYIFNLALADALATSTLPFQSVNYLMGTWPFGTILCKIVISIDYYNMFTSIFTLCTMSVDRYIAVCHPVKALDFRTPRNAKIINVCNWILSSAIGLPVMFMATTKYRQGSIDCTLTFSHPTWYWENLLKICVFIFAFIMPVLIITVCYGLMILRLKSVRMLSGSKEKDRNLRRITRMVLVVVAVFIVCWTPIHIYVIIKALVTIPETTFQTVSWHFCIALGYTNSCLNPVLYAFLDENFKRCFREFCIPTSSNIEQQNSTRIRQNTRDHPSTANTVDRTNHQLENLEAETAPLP
T3 sequence (P41143 whole entry): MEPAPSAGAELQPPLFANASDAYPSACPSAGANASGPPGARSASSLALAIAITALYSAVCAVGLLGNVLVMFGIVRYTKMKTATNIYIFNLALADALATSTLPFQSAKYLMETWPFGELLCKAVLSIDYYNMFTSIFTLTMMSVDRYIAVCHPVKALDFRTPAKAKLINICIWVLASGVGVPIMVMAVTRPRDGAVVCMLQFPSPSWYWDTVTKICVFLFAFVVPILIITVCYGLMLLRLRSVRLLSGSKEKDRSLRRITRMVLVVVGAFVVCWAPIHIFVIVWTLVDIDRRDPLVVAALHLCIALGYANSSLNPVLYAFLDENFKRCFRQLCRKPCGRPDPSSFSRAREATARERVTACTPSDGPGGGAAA
T1 sequence (P41145 whole entry): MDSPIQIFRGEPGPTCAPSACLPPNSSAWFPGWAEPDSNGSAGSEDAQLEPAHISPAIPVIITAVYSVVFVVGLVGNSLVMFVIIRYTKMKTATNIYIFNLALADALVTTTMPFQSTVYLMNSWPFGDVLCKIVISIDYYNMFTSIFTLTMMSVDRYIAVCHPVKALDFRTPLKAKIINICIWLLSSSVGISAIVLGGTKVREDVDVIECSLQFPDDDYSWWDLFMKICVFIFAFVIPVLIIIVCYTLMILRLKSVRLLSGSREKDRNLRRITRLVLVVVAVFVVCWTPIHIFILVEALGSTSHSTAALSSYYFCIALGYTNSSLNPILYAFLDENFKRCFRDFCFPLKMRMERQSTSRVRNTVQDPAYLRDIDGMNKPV

NC(=O)c1ccc(Oc2ccc(CN3CCC[C@H]3c3cccnc3)cc2)c(Cl)c1
Ki [1]: 0.000722 µM | Ratio (Nucleic Acid): 1.2 | Drug uptake (Cerebellum): Not Active | Ratio (CHO [2]): 11 | Drug uptake (Striatum [3]): Active | SUV (Striatum [4]): 67% | Activity (Mu-type opioid receptor [5]): inactive | Kb [6]: 0.0833 µM | Activity [7]: inactive | Ratio Ki (CHO [8]): 36 | Kb (Mu-type opioid receptor [9]): 0.0068 µM | Ratio Ki (HEK293 [10]): 212 | Activity [11]: inactive | Kb [12]: 0.000632 µM | Ki [13]: 0.153 µM | Ki (Mu-type opioid receptor [14]): 0.0258 µM | Ratio (HEK293 [15]): 132
